Assay results from ChEMBL document CHEMBL1143247, “Vesicular monoamine transporter substrate/inhibitor activity of MPTP/MPP+ derivatives: a structure-activity study” (J Med Chem, 2008).

B1: Synaptic vesicular amine transporter (Bos taurus), Q27963 (protein)
chain: MALSELALLRRLQESRHSRKLILFIVFLALLLDNMLLTVVVPIIPSYLYSIEHEKDALEIQTAKPGLTASAPGSFQNIFSYYDNSTMVTGNSTDHLQGALVHEATTQHMATNSSSASSDCPSEDKDLLNENVQVGLLFASKATVQLLTNPFIGLLTNRIGYPIPMFTGFCIMFISTVMFAFSRTYAFLLIARSLQGIGSSCSSVAGMGMLASVYTDDEERGNAMGIALGGLAMGVLVGPPFGSVLYEFVGKTAPFLVLAALVLLDGAIQLFVLQPSRVQPESQKGTPLTTLLRDPYILIAAGSICFANMGIAMLEPALPIWMMETMCSHKWQLGVAFLPASVSYLIGTNVFGILAHKMGRWLCALLGMIIVGMSILCIPLAKNIYGLIAPNFGVGFAIGMVDSSMMPIMGYLVDLRHVSVYGSVYAIADVAFCMGYAIGPSAGGAIAKAIGFPWLMTIIGIIDILFAPLCFFLRSPPAKEEKMAILMDHNCPIKTKMYTQNSSQSHPIGEDEESESD

How the values were obtained:
[1] = target: Synaptic vesicular amine transporter (Bos taurus) (UniProt Q27963); assay: Ratio of Km for dopamine uptake at VMAT in bovine chromaffin granule ghosts to Ki for VMAT in bovine chromaffin granule ghosts
Outline: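 Ratio of Km for DA to Ki for the inhibitor. Both were determined on the same ghost preparation for each compound, to normalize day-to-day variation in DA Km between preparations. Ki comes from DA-uptake competition in resealed bovine chromaffin granule ghosts (5 mM Mg-ATP, pH 7.0, 30 °C, HPLC-EC read-out). Km for DA comes from initial uptake rates fitted to Michaelis–Menten.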

[2] = target: Synaptic vesicular amine transporter (Bos taurus, UniProt Q27963); assay: Inhibition of dopamine uptake at VMAT in bovine chromaffin granule ghosts
Outline: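 Resealed bovine chromaffin granule ghosts preincubated 10 min at 30 °C in 0.3 M sucrose, 10 mM HEPES, 5 mM Mg-ATP, 5 mM MgSO₄, 100 µg/mL catalase, pH 7.0. Inhibitor then added for 2 min before starting uptake with DA. Aliquots taken at 6 min intervals, pelleted, washed and extracted in 0.1 M HClO₄. Intragranular catecholamines measured by HPLC-EC. Ki obtained by fitting typically 4–5 inhibitor × 6 DA concentrations to a competitive model. Errors are fitting standard errors.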

[3] = substrate: CN1CC=C(c2ccccc2)CC1; assay: (§1) Activity of VMAT in bovine chromaffin granule ghosts assessed as drug uptake; settings: Bos taurus
Outline: (§2)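 Resealed bovine adrenal chromaffin granule ghosts, prepared fresh from frozen membrane stores, preincubated 10 min at 30 °C in 0.3 M sucrose, 10 mM HEPES, 5 mM Mg-ATP, 5 mM MgSO₄, 100 µg/mL catalase, pH 7.0. Test substrate added without DA. Aliquots taken at 6 min intervals, diluted into ice-cold sucrose/HEPES, pelleted, washed, extracted with 0.1 M HClO₄. Intragranular substrate measured by HPLC-UV. Km and Vmax come from Michaelis–Menten fits of initial rates at 12 substrate concentrations.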

[4] = substrate: C[n+]1ccc(-c2ccc(O)cc2)cc1; assay: as §1; settings: Bos taurus; outline: as §2
[5] = substrate: C[n+]1ccc(-c2cccc(O)c2)cc1; assay: as §1; settings: Bos taurus; outline: as §2
[6] = substrate: C[n+]1ccc(-c2ccccc2)cc1; assay: as §1; settings: Bos taurus; outline: as §2
[7] = substrate: COc1ccc(-c2cc[n+](C)cc2)cc1; assay: as §1; settings: Bos taurus; outline: as §2
[8] = substrate: Cc1ccc(-c2cc[n+](C)cc2)cc1; assay: as §1; settings: Bos taurus; outline: as §2

Molecule	Dopamine Km / inhibitor Ki ratio [1]	Ki [2]	other results
C[n+]1cccc(-c2ccc(O)cc2)c1	0.1	338 µM	–
C=C(CN1CCC(c2ccccc2)CC1)c1ccccc1	1.8	16.4 µM	–
C=C(C[n+]1ccc(-c2ccc(OC)cc2)cc1)c1ccccc1	8.7	2.8 µM	–
C=C(C[n+]1ccc(C2CCCCC2)cc1)c1ccccc1	0.7	53 µM	–
C=C(CN1CCN(c2ccccc2)CC1)c1ccccc1	24.1	1.4 µM	–
C=C(C[n+]1ccc(-c2ccccc2)cc1)c1ccc(-c2ccccc2)cc1	11.3	4.5 µM	–
C[n+]1ccc(-c2ccc(Cl)cc2)cc1	5.8	7.6 µM	–
Cc1ccccc1-c1cc[n+](C)cc1	0.3	95 µM	–
COc1ccc(-c2cc[n+](C)cc2)cc1	0.2	106 µM	–
CN1CC=C(c2cccc(Cl)c2)CC1	1.6	27.7 µM	–
C[n+]1ccc(-c2ccccc2)cc1	–	92 µM	–
C=C(C[n+]1ccc(-c2ccccc2)nc1)c1ccccc1	2.7	13.4 µM	–
Cc1c[n+](C)ccc1-c1ccc(O)cc1	0.8	65 µM	–
COc1cc2c(cc1OC)C1CC(=O)C(CC(C)C)CN1CC2 (centres undefined) [TETRABENAZINE]	–	0.004 µM	–
C[n+]1ccc(-c2cccc(Cl)c2)cc1	1.1	46.3 µM	–
C=C(C[n+]1ccc(-c2cccc(O)c2)cc1)c1ccc(I)cc1	55	0.4 µM	–
C=C(C[n+]1ccc(-c2ccccc2)cc1)c1ccccc1	0.9	38.4 µM	–
C[N+]1=CC=C(c2ccccc2)CC1	0.7	53 µM	–

Molecule	Dopamine Km / inhibitor Ki ratio [1]	Ki [2]	other results
C[n+]1ccc(-c2cccc(C(F)(F)F)c2)cc1	1.8	24.6 µM	–
CN1CC=C(c2ccccc2)CC1	–	52.5 µM	–
C[n+]1ccc(-c2ccc(C(F)(F)F)cc2)cc1	1.3	33.8 µM	–
C[n+]1ccc(-c2ccc(O)cc2)cc1	0.7	82 µM	–
C[n+]1ccc(-c2ccc(F)cc2)cc1	1	51.3 µM	–
CN1CC=C(c2ccc(F)cc2)CC1	0.9	49.7 µM	–
CN1CC=C(c2ccccc2N)CC1	0.1	193 µM	–
Cc1ccccc1C1=CCN(C)CC1	–	38.4 µM	–
C[n+]1ccc(-c2cccc(O)c2)cc1	9.7	2.4 µM	–
C[n+]1cccc(-c2cccc(O)c2)c1	1.2	36.6 µM	–
COC(=O)[C@H]1[C@H]2C[C@@H]3c4[nH]c5cc(OC)ccc5c4CCN3C[C@H]2C[C@@H](OC(=O)c2cc(OC)c(OC)c(OC)c2)[C@@H]1OC [RESERPINE]	–	0.001 µM	–
COc1ccc2c3c([nH]c2c1)[C@H]1C[C@H]2[C@H](C[C@@H](O)[C@H](OC)[C@H]2C(=O)O)CN1CC3	–	10 µM	–
Cc1ccc(-c2cc[n+](C)cc2)cc1	1	51.8 µM	–
C=C(C[n+]1ccc(-c2ccc(O)cc2)cc1)c1ccc(Br)cc1	41.5	0.5 µM	–
CN1CC=C(c2ccc(O)cc2)CC1	0.3	134 µM	–
CN1CC=C(c2cccc(O)c2)CC1	1.7	25.8 µM	–
B1	–	–	Km [3]: 409 µM; Vmax [3]: 1.7 nmol/mg/min; Km [4]: 107 µM; Vmax [4]: 1.6 nmol/mg/min; Km [5]: 8.4 µM; Vmax [5]: 1.9 nmol/mg/min; Km [6]: 73 µM; Vmax [6]: 1.4 nmol/mg/min; Km [7]: 135 µM; Vmax [7]: 1.6 nmol/mg/min; Km [8]: 41.3 µM; Vmax [8]: 0.9 nmol/mg/min
